ChEMBL document CHEMBL3272347, “Adamantanamine derivatives. Antimicrobial activities of certain Mannich bases” (1976)
Values after ≈ are worked out from the molar mass of the structure shown.

How the values were obtained:
Assay type in all cases: functional
Staphylococcus aureus [1] = experiment: Antimicrobial activity against Staphylococcus aureus ATCC 10001 assessed as zone of inhibition after 24 hrs at 0.1 mg/0.1 ml by agar diffusion method
Method in brief: (§1)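 Bacteria were tested on seeded agar plates with 12.7-mm disks, each loaded with 0.1 ml of compound in Me2SO (stock used directly or Me2SO-diluted). Disks were held 30 min on a wire screen before placement, four per plate. Incubation was 37°, 24 hr. Inhibition zones were measured by caliper to the nearest 0.1 mm. Replicates were 2–4 per dilution over at least two separate days, averaged.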

Mycolicibacterium phlei [2] = experiment: Antimicrobial activity against Mycobacterium phlei ATCC 356 assessed as zone of inhibition after 48 hrs at 0.25 mg/0.1 ml by agar diffusion method
Method in brief: (§2)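 Mycobacterium disk diffusion on MDTM agar. Each disk (12.7 mm) got 0.1 ml of Me2SO solution, was air-stood 30 min, then was placed four per seeded plate. Plates were incubated at 37° for 48 hr. Zone diameter was measured by caliper to 0.1 mm. Results averaged 2–4 replicate disks and ≥2 independent-day experiments.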

Staphylococcus aureus [3] = experiment: Antimicrobial activity against Staphylococcus aureus by tube dilution method
Method in brief: (§3)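 MIC was found by tube dilution, with Me2SO as carrier solvent diluted in the tubes. For M. smegmatis, separate determinations were made in MDTM broth and in MDTM agar.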

[4] = tested on: Mycolicibacterium smegmatis; experiment: Antimicrobial activity against Mycobacterium smegmatis by tube dilution method; method in brief: as §3
Pseudomonas aeruginosa [5] = experiment: Antimicrobial activity against Pseudomonas aeruginosa OU 10048 assessed as zone of inhibition after 24 hrs at 4 mg/0.1 ml by agar diffusion method; method in brief: as §1
Escherichia coli [6] = experiment: Antimicrobial activity against Escherichia coli ATCC 8739 assessed as zone of inhibition after 24 hrs at 2 mg/0.1 ml by agar diffusion method; method in brief: as §1
Escherichia coli [7] = experiment: Antimicrobial activity against Escherichia coli ATCC 11303 assessed as zone of inhibition after 24 hrs at 1 mg/0.1 ml by agar diffusion method; method in brief: as §1
Escherichia coli [8] = experiment: Antimicrobial activity against Escherichia coli by tube dilution method; method in brief: as §3
Aspergillus niger [9] = experiment: Antimicrobial activity against Aspergillus niger OU S-23 assessed as zone of inhibition after 48 hrs at 2 mg/0.1 ml by agar diffusion method
Method in brief: (§4)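 Disk agar diffusion on SDA. Compound in Me2SO stock, used neat or diluted in Me2SO, was loaded at 0.1 ml per 12.7-mm disk. Disks stood 30 min on mesh, then went four per seeded plate. Plates ran at 37° for 48 hr (A. niger) or 24 hr (C. albicans). Zones were read by caliper to 0.1 mm. There were 2–4 replicate disks per dilution and ≥2 experiments on separate days with same-day stocks; results were averaged.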

Candida albicans [10] = experiment: Antimicrobial activity against Candida albicans CDC MI-023 assessed as zone of inhibition after 24 hrs at 0.5 mg/0.1 ml by agar diffusion method; method in brief: as §4
[11] = tested on: Mycolicibacterium smegmatis; experiment: Antimicrobial activity against Mycobacterium smegmatis OU 10049 assessed as zone of inhibition after 48 hrs at 0.25 mg/0.1 ml by agar diffusion method; method in brief: as §2
Escherichia coli [12] = experiment: Antimicrobial activity against Escherichia coli ATCC 10586 assessed as zone of inhibition after 24 hrs at 1 mg/0.1 ml by agar diffusion method; method in brief: as §1
Staphylococcus aureus [13] = experiment: Antimicrobial activity against Staphylococcus aureus ATCC 10014 assessed as zone of inhibition after 24 hrs at 0.1 mg/0.1 ml by agar diffusion method; method in brief: as §1
Escherichia coli [14] = experiment: Antimicrobial activity against Escherichia coli ATCC 8739 assessed as zone of inhibition after 24 hrs at 0.5 mg/0.1 ml by agar diffusion method; method in brief: as §1
Escherichia coli [15] = experiment: Antimicrobial activity against Escherichia coli ATCC 11303 assessed as zone of inhibition after 24 hrs at 0.1 mg/0.1 ml by agar diffusion method; method in brief: as §1
Candida albicans [16] = experiment: Antimicrobial activity against Candida albicans CDC MI-023 assessed as zone of inhibition after 24 hrs at 0.1 mg/0.1 ml by agar diffusion method; method in brief: as §4
Staphylococcus aureus [17] = experiment: Antimicrobial activity against Staphylococcus aureus ATCC 10001 assessed as zone of inhibition after 24 hrs at 0.05 mg/0.1 ml by agar diffusion method; method in brief: as §1
Staphylococcus aureus [18] = experiment: Antimicrobial activity against Staphylococcus aureus ATCC 10014 assessed as zone of inhibition after 24 hrs at 0.05 mg/0.1 ml by agar diffusion method; method in brief: as §1
Escherichia coli [19] = experiment: Antimicrobial activity against Escherichia coli ATCC 10586 assessed as zone of inhibition after 24 hrs at 0.25 mg/0.1 ml by agar diffusion method; method in brief: as §1
[20] = tested on: Mycolicibacterium smegmatis; experiment: Antimicrobial activity against Mycobacterium smegmatis OU 10049 assessed as zone of inhibition after 48 hrs at 0.5 mg/0.1 ml by agar diffusion method; method in brief: as §2
Mycolicibacterium phlei [21] = experiment: Antimicrobial activity against Mycobacterium phlei ATCC 356 assessed as zone of inhibition after 48 hrs at 0.5 mg/0.1 ml by agar diffusion method; method in brief: as §2
Escherichia coli [22] = experiment: Antimicrobial activity against Escherichia coli ATCC 10586 assessed as zone of inhibition after 24 hrs at 2 mg/0.1 ml by agar diffusion method; method in brief: as §1
Escherichia coli [23] = experiment: Antimicrobial activity against Escherichia coli ATCC 11303 assessed as zone of inhibition after 24 hrs at 2 mg/0.1 ml by agar diffusion method; method in brief: as §1
Aspergillus niger [24] = experiment: Antimicrobial activity against Aspergillus niger OU S-23 assessed as zone of inhibition after 48 hrs at 4 mg/0.1 ml by agar diffusion method; method in brief: as §4
Candida albicans [25] = experiment: Antimicrobial activity against Candida albicans CDC MI-023 assessed as zone of inhibition after 24 hrs at 4 mg/0.1 ml by agar diffusion method; method in brief: as §4
Staphylococcus aureus [26] = experiment: Antimicrobial activity against Staphylococcus aureus ATCC 10014 assessed as zone of inhibition after 24 hrs at 2 mg/0.1 ml by agar diffusion method; method in brief: as §1
Staphylococcus aureus [27] = experiment: Antimicrobial activity against Staphylococcus aureus ATCC 10001 assessed as zone of inhibition after 24 hrs at 2 mg/0.1 ml by agar diffusion method; method in brief: as §1
Staphylococcus aureus [28] = experiment: Antimicrobial activity against Staphylococcus aureus ATCC 10014 assessed as zone of inhibition after 24 hrs at 0.25 mg/0.1 ml by agar diffusion method; method in brief: as §1
Staphylococcus aureus [29] = experiment: Antimicrobial activity against Staphylococcus aureus ATCC 10001 assessed as zone of inhibition after 24 hrs at 0.25 mg/0.1 ml by agar diffusion method; method in brief: as §1
Candida albicans [30] = experiment: Antimicrobial activity against Candida albicans CDC MI-023 assessed as zone of inhibition after 24 hrs at 2 mg/0.1 ml by agar diffusion method; method in brief: as §4
[31] = tested on: Mycolicibacterium smegmatis; experiment: Antimicrobial activity against Mycobacterium smegmatis OU 10049 assessed as zone of inhibition after 48 hrs at 0.1 mg/0.1 ml by agar diffusion method; method in brief: as §2
Mycolicibacterium phlei [32] = experiment: Antimicrobial activity against Mycobacterium phlei ATCC 356 assessed as zone of inhibition after 48 hrs at 0.1 mg/0.1 ml by agar diffusion method; method in brief: as §2
Escherichia coli [33] = experiment: Antimicrobial activity against Escherichia coli ATCC 8739 assessed as zone of inhibition after 24 hrs at 4 mg/0.1 ml by agar diffusion method; method in brief: as §1
Escherichia coli [34] = experiment: Antimicrobial activity against Escherichia coli ATCC 11303 assessed as zone of inhibition after 24 hrs at 0.5 mg/0.1 ml by agar diffusion method; method in brief: as §1
Pseudomonas aeruginosa [35] = experiment: Antimicrobial activity against Pseudomonas aeruginosa OU 10048 assessed as zone of inhibition after 24 hrs at 0.5 mg/0.1 ml by agar diffusion method; method in brief: as §1
Escherichia coli [36] = experiment: Antimicrobial activity against Escherichia coli ATCC 10586 assessed as zone of inhibition after 24 hrs at 0.5 mg/0.1 ml by agar diffusion method; method in brief: as §1
Aspergillus niger [37] = experiment: Antimicrobial activity against Aspergillus niger OU S-23 assessed as zone of inhibition after 48 hrs at 0.25 mg/0.1 ml by agar diffusion method; method in brief: as §4

MIC (Staphylococcus aureus [3]) [µg/mL] | MIC [4] [µg/mL] | MIC (Escherichia coli [8]) [µg/mL] | Compound | inhibition zone (IZ) (Mycolicibacterium phlei [2]) [mm] | inhibition zone (IZ) (Pseudomonas aeruginosa [5]) [mm] | inhibition zone (IZ) (Escherichia coli [6]) [mm] | inhibition zone (IZ) (Aspergillus niger [9]) [mm] | inhibition zone (IZ) (Candida albicans [10]) [mm] | inhibition zone (IZ) [11] [mm] | inhibition zone (IZ) (Escherichia coli [14]) [mm] | inhibition zone (IZ) [20] [mm] | inhibition zone (IZ) (Mycolicibacterium phlei [21]) [mm] | inhibition zone (IZ) (Escherichia coli [22]) [mm] | inhibition zone (IZ) (Escherichia coli [23]) [mm] | inhibition zone (IZ) (Aspergillus niger [24]) [mm] | inhibition zone (IZ) (Staphylococcus aureus [28]) [mm] | inhibition zone (IZ) (Staphylococcus aureus [29]) [mm] | further results
125 | 125 | 500 | Cl.O=C(CCNC12CC3CC(CC(C3)C1)C2)c1ccc(Br)cc1 | 19.2 | <15 | – | 19 | – | 17 | 17.8 | – | – | – | – | – | – | – | inhibition zone (IZ) (Escherichia coli [15]): 15.6 mm; inhibition zone (IZ) (Candida albicans [16]): 15.1 mm; inhibition zone (IZ) (Staphylococcus aureus [17]): 16.6 mm; inhibition zone (IZ) (Staphylococcus aureus [18]): 17 mm; inhibition zone (IZ) (Escherichia coli [19]): 15.3 mm
– | 62.5 (≈ 187 µM) | – | Oc1ccc(-c2ccccc2)cc1CNC12CC3CC(CC(C3)C1)C2 | – | 15 | – | – | – | – | – | – | – | 15 | 15.1 | <15 | 16.8 | 17.3 | inhibition zone (IZ) (Candida albicans [30]): 15.8 mm; inhibition zone (IZ) [31]: 18.7 mm; inhibition zone (IZ) (Mycolicibacterium phlei [32]): 18.9 mm; inhibition zone (IZ) (Escherichia coli [33]): 15.6 mm

Further lines, the molecule ahead of its results:

Compound | MIC (Staphylococcus aureus [3]) [µg/mL] | MIC [4] [µg/mL] | MIC (Escherichia coli [8]) [µg/mL] | inhibition zone (IZ) (Mycolicibacterium phlei [2]) [mm] | inhibition zone (IZ) (Pseudomonas aeruginosa [5]) [mm] | inhibition zone (IZ) (Escherichia coli [6]) [mm] | inhibition zone (IZ) (Aspergillus niger [9]) [mm] | inhibition zone (IZ) (Candida albicans [10]) [mm] | inhibition zone (IZ) [11] [mm] | inhibition zone (IZ) (Escherichia coli [14]) [mm] | inhibition zone (IZ) [20] [mm] | inhibition zone (IZ) (Mycolicibacterium phlei [21]) [mm] | inhibition zone (IZ) (Escherichia coli [22]) [mm] | inhibition zone (IZ) (Escherichia coli [23]) [mm] | inhibition zone (IZ) (Aspergillus niger [24]) [mm] | inhibition zone (IZ) (Staphylococcus aureus [28]) [mm] | inhibition zone (IZ) (Staphylococcus aureus [29]) [mm] | further results
Cl.O=C(CCNC12CC3CC(CC(C3)C1)C2)c1ccc([N+](=O)[O-])cc1 | 125 | 500 | 500 | 19.4 | <14 | 16.5 | 15.2 | 16.4 | 17.4 | – | – | – | – | – | – | – | – | inhibition zone (IZ) (Staphylococcus aureus [1]): 16 mm; inhibition zone (IZ) (Escherichia coli [7]): 16.5 mm; inhibition zone (IZ) (Escherichia coli [12]): 15.3 mm; inhibition zone (IZ) (Staphylococcus aureus [13]): 15.8 mm
CC(CNC12CC3CC(CC(C3)C1)C2)C(=O)c1ccccc1.Cl (configuration not stated) | – | – | – | – | 15 | 16.1 | – | – | – | – | 17 | 17.3 | 16.4 | 17.2 | 15 | – | – | inhibition zone (IZ) (Candida albicans [25]): <15 mm; inhibition zone (IZ) (Staphylococcus aureus [26]): 16.3 mm; inhibition zone (IZ) (Staphylococcus aureus [27]): 16.2 mm
Oc1ccc(/N=N/c2ccccc2)cc1CNC12CC3CC(CC(C3)C1)C2 | – | – | – | – | – | – | – | <15 | – | 15 | 15.5 | <15 | – | – | – | 15.4 | <15 | inhibition zone (IZ) (Escherichia coli [34]): <15 mm; inhibition zone (IZ) (Pseudomonas aeruginosa [35]): 15 mm; inhibition zone (IZ) (Escherichia coli [36]): 15 mm; inhibition zone (IZ) (Aspergillus niger [37]): 15 mm
